# About 190 (0.056%) of roughly 340,000 compounds were called active.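 Rule for the calls: active = activation of 40% or more at 20 µM, a change of -40% or lower; inactive = the rest.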 The entries come from a sample that favours actives as a whole.
# Molecular target: Hexokinase HKDC1 (Homo sapiens) (UniProt Q2TB90)
# Experiment: enhancers of human HKDC1 enzyme activity – biochemical, fluorescence, uHTS, primary screen (AID 493187)
# Conditions: recombinant HKDC1, G6PDH/diaphorase resazurin fluorescence; at 20 µM; hits give low values
# Outline: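 system = in-house human HKDC1 enzyme, G6PDH and diaphorase coupling enzymes | amount = HKDC1 5 µg/mL | measured by = resorufin fluorescence from 100 µM resazurin, NADP 1 mM, Ex 525/Em 613 nm | times = enzyme reaction 90 min, room temperature, in dark | doses = single compound dose of 20 µM, 1% DMSO final | medium = Tris/MgCl2 buffer, pH 8.0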
# Sequence of Hexokinase HKDC1 (Homo sapiens) (Q2TB90 whole entry, looked up): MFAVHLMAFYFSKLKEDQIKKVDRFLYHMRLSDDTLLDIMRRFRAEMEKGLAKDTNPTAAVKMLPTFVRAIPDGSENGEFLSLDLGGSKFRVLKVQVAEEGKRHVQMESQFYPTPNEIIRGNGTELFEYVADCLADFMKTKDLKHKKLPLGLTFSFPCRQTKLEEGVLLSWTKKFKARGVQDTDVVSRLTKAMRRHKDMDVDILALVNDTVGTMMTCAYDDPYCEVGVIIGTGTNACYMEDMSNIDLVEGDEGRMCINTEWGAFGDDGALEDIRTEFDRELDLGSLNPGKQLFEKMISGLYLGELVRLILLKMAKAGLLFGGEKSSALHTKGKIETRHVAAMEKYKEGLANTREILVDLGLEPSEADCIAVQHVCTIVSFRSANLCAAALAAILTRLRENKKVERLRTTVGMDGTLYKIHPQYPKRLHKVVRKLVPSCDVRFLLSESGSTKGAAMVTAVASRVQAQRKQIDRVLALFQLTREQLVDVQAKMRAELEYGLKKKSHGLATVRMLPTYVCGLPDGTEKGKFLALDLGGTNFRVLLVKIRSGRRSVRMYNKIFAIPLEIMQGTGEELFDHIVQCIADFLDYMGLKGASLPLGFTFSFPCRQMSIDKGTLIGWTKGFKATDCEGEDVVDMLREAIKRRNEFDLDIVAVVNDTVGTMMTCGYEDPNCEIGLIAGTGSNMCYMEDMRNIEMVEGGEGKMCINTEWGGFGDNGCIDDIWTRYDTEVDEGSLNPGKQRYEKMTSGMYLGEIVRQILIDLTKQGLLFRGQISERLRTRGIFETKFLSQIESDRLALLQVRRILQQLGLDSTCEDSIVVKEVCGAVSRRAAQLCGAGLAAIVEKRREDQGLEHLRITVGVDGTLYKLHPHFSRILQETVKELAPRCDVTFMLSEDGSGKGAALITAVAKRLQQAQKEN
row,SMILES,"activity change, negative = activation"
1,CN1c2ccc(C=O)c3c(C=O)ccc(c23)N(C)C1(C)C,36.4% (inactive)
2,Cc1cc(C2=NNC(=Nc3ccc(S(=O)(=O)N4CCOCC4)cc3)SC2)c(C)n1CC1CCCO1 (stereo not drawn),-70% (active)
3,CC(=O)N(C1=C(Cl)C(=O)c2ccccc2C1=O)c1ccc(C(=O)O)cc1,52.2% (inactive)
4,O=c1ccc2c(-c3ccccc3S(=O)(=O)O)c3ccc(O)c(O)c3oc-2c1O,38.4% (inactive)
5,CCn1cc(C(=O)NCc2ccc3c(c2)OCO3)c2cc(OC)c(OC)cc2c1=O,37.8% (inactive)
6,Clc1cccc(N=C2NN=C(c3ccc4c(c3)OCCO4)CS2)c1,-169% (active)
7,CCc1ccc2c(c1)C1(NN=C(c3ccccc3)S1)C(=O)N2 (stereo not drawn),-48.1% (active)
8,CCOC(=O)CSc1nc2ccc(C)cc2n2cnnc12,53% (inactive)
9,O=c1[nH]c2ccccc2n2c(-c3ccccc3)nnc12,46.7% (inactive)
10,O=C(c1cccnc1)N(c1cc2sc(=O)oc2c2ccccc12)S(=O)(=O)c1ccccc1,38.2% (inactive)
11,O=C(NC1=CC(=O)c2ccccc2C1=O)c1ccccc1,54.1% (inactive)
12,Cc1ccc2oc(=O)c3cnn(CC(=O)N4CCCCCC4)c3c2c1,-44.7% (active)
13,O=C1C(Cl)=C(Oc2ccccc2)C(=O)c2ccccc21,65.2% (inactive)
14,CC(C)(C)Nc1c(N)c(=O)oc2ccccc12,44.6% (inactive)
15,Cc1cc(C(=O)CCl)c(C)n1CC1COc2ccccc2O1 (stereo not drawn),38.2% (inactive)
16,COc1ccc(N(CC(=O)N/N=C/c2cccc3c2OCCO3)S(=O)(=O)c2ccc(NC(C)=O)cc2)cc1,38.1% (inactive)
17,COc1ccc(C(CCN(Cc2ccc(OC)c(OC)c2)C(=O)CCl)c2ccccc2)cc1 (stereo not drawn),35.4% (inactive)
18,O=S(=O)(Nc1ccc(O)c2ccccc12)c1ccc(OC(F)(F)F)cc1,52% (inactive)
19,CCCc1nc2oc3c(OCC)ncnc3c2c2c1COC(C)(C)C2,37.7% (inactive)
20,COc1ccc2c(c1)c(=Cc1ccc(N(C)C)cc1)c1cc(-c3ccccc3)[n+](C)n12,43.2% (inactive)
21,O=C(CSc1cccc2cccnc12)N/N=C/c1cccnc1,-52.6% (active)
22,COc1ccc(NC(=O)CSc2ccc(-c3ccco3)nn2)c(OC)c1,47.3% (inactive)
23,Nc1ccc2nc3c(=O)[nH]c(=S)[nH]c3nc2c1,69.9% (inactive)
24,CCC(=C/c1sc2ccc3ccccc3c2[n+]1C)/C=C1\Sc2ccc3ccccc3c2N1C,45% (inactive)
25,CC(=O)/C(=N\Nc1ccc(Cl)cc1Cl)Sc1cccc2cccnc12,-40.8% (active)
26,Cc1ccc(Nc2nc(-c3sc(NC(=O)c4ccccc4)nc3C)cs2)cc1,-77.6% (active)
27,CCOC(=O)C1=C(c2ccc(OC)cc2)C(=O)c2ccccc2C1=O,81.4% (inactive)
28,C[N+](C)(CCCCCC[N+](C)(C)CCCN1C(=O)c2cccc3cccc(c23)C1=O)CCCN1C(=O)c2cccc3cccc(c23)C1=O,-66.9% (active)

# From PubChem BioAssay AID493187 (Sanford-Burnham Center for Chemical Genomics, 2011)
